B1: Osa-1-4 twister ribozyme (parent)
chain: CCGCCUAACACUGCCAAUGCCGGUCCCAAGCCCGGAUAAAAGUGGAGGGGGCGG

Variants of: B1
Experiment: self-cleavage, relative activity (ratio to wild type); higher = more cleavage; co-transcriptional
Method in brief: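 Relative activity is the fraction cleaved divided by that of the wild-type ribozyme. The library came from a DNA template for a 54-nucleotide Oryza sativa twister ribozyme, doped at the 48 positions downstream of the cleavage site with 97 % wild-type base and 1 % of each other base. After 2 h of in vitro transcription at 37 °C with co-transcriptional self-cleavage, the RNA was reverse-transcribed with a template-switching oligonucleotide, amplified by PCR and deep-sequenced, and reads with or without upstream sequence gave the cleavage status.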

Variant	self-cleavage
G50C U24C	0.11
G50C U24G	0.02
G50C U24A	0.08
G49A G51A	0.33
G49A G51U	0.15
G49A G51C	0.09
C52A C9A	0.55
C52A C9G	0.8
C52A C9U	0.82
G51C G53C	0.04
G51C G53U	0.06
G51C G53A	0.07
G51C U43A	0.06
G51C U43C	0.06
G51C U43G	0.06
G50A U37C	0.84
G50A U37A	0.38
G50A U37G	0.74
G48C U37A	0.08
G48C U37G	0.16
G48C U37C	0.1
G51C U12C	0.04
G51C U12A	0.05
G51C U12G	0.05

Variant	self-cleavage
G49C U12C	0.04
G49C U12G	0.06
G49C U12A	0.08
G51U U43A	0.13
G51U U43G	0.08
G51U U43C	0.11
G48C G54C	0.1
G48C G54A	0.11
G48C G54U	0.2
G48C U43A	0.08
G48C U43C	0.07
G48C U43G	0.07
G51U U24C	0.05
G51U U24G	0.02
G51U U24A	0.05
G51U	0.44
G51C	0.17
G51A	0.77
C52A G13C	0.04
C52A G13A	0.08
C52A G13U	0.03
G49A G54C	0.11
G49A G54A	0.15
G49A G54U	0.39

Variant	self-cleavage
G50C U12C	0.34
G50C U12A	0.35
G50C U12G	0.17
G51A U12C	0.22
G51A U12G	0.07
G51A U12A	0.22
G48A G51U	0.05
G49U G51A	0.32
G49U G51C	0.06
G49U G51U	0.12
G49C U18A	0.05
G49C U18G	0.09
G49C U18C	0.05
G51U U12A	0.09
G51U U12C	0.08
G51U U12G	0.05
G48A U24G	0.01
G48A U24A	0.05
G48A U24C	0.04
C52A G19A	0.42
C52A G19U	0.2
C52A G19C	0.08
G50U	1.02
G50A	0.76

Variant	self-cleavage
G50C	1.03
C52A G30C	0.06
C52A G30U	0.04
C52A G30A	0.04
G49C G53U	0.05
G49C G53C	0.03
G49C G53A	0.06
G49U G54U	0.26
G49U G54C	0.06
G49U G54A	0.1
G49C	0.07
G49U	0.23
G49A	0.26
G50C G54C	0.1
G50C G54U	0.32
G50C G54A	0.15
G48U	0.1
G48C	0.12
G51U U18C	0.29
G51U U18A	0.31
G51U U18G	0.35
G51U U37G	0.4
G51U U37A	0.15
G51U U37C	0.51

Variant	self-cleavage
G51C G54A	0.09
G51C G54U	0.12
G51C G54C	0.34
C52A G22A	0.71
C52A G22C	0.07
C52A G22U	0.17
G49A G50C	0.22
G49A G50U	0.23
G49A G50A	0.27
G49A U12C	0.05
G49A U12A	0.08
G49A U12G	0.06
G48C U12A	0.07
G48C U12G	0.07
G48C U12C	0.05
G51C U37A	0.08
G51C U37C	0.14
G51C U37G	0.18
G51A U43A	0.25
G51A U43C	0.2
G51A U43G	0.1
G49A G53U	0.09
G49A G53C	0.05
G49A G53A	0.11

Variant	self-cleavage
G50U U43C	0.68
G50U U43G	0.71
G50U U43A	0.92
G50U G53U	0.37
G50U G53A	0.61
G50U G53C	0.09
G48U G53U	0.08
G48U G53A	0.1
G48U G53C	0.06
G50A U12G	0.11
G50A U12A	0.44
G50A U12C	0.37
G49C U37C	0.07
G49C U37A	0.05
G49C U37G	0.08
G48U U37A	0.05
G48U U37G	0.11
G48U U37C	0.09
G50C U37A	0.78
G50C U37C	1.05
G50C U37G	1.04
G49C G50C	0.17
G49C G50A	0.2
G49C G50U	0.14

Variant	self-cleavage
G51A G53U	0.17
G51A G53A	0.64
G51A G53C	0.06
G51A U37C	0.82
G51A U37A	0.39
G51A U37G	0.78
G48U U43G	0.04
G48U U43A	0.05
G48U U43C	0.05
G49A U43A	0.08
G49A U43C	0.07
G49A U43G	0.08
G49C U24G	0.01
G49C U24C	0.05
G49C U24A	0.03
G48C U24C	0.04
G48C U24A	0.04
G48C U24G	0.01
G50U G51C	0.11
G50U G51U	0.57
G50U G51A	0.66
G49A U18A	0.16
G49A U18C	0.16
